# Experimental data collected from several papers.
# Protocols differ between the studies behind these lines.
SMILES,tested on,assay,system,conditions,quantity,result
CC(=O)c1ccc(Oc2ccc(C(=O)C(Cl)Cl)cc2[N+](=O)[O-])cc1,NCI-H1299,"cell growth or viability, MTT",,2.5 µM,inhibition,92.2%
O=C1C(NCCc2ccc(O)cc2)=CC2=NCCc3c[nH]c1c32,Babesia divergens,"parasite growth, SYBR Green",,"60 h, blood stage",IC50,0.404 µM
C#CCOc1ccc(/C=C/c2cc(OC)cc(OC)c2-c2cnnn2C(=O)NCCC)cc1,RAW264.7,"NO release, inhibitor, Griess",,"10 µM, LPS-stimulated",inhibition,94.2%
CN(Cc1ccc(C(C)(C)C)cc1)Cc1cccc2ccccc12,Trichophyton mentagrophytes,"microbial growth, disc diffusion",ATCC18748,"0.256 µg/mL, 72 h",inhibition zone,≥ 55 mm
CC#CCOc1ccc(/C=C/c2cc(OC)cc(OC)c2-c2cnnn2C(=O)NCCc2ccccc2)cc1,RAW264.7,"NO release, inhibitor, Griess",,"10 µM, LPS-stimulated",inhibition,82.3%
N#Cc1c(-c2ccc(Cl)cc2Cl)c(C(N)=S)c(N)n(N)c1=O,Enterobacter cloacae,"microbial growth, well diffusion",ATCC23355,500 µg/mL,inhibition zone,18 mm
C#CCOc1ccc(/C=C/c2cc(OC)cc(OC)c2-c2cnnn2C(=O)NCCc2ccccc2)cc1,RAW264.7,"NO release, inhibitor, Griess",,"10 µM, LPS-stimulated",inhibition,50.4%
CN(Cc1ccc(C2(C(F)(F)F)CC2)cc1)Cc1cccc2ccccc12.Cl,Trichophyton mentagrophytes,"microbial killing, broth dilution",ATCC18748,72 h,MFC,8000 µg/mL
O=C(c1ccccc1)c1ccc(Oc2ccc(C(=O)C(Cl)Cl)cc2[N+](=O)[O-])cc1,NCI-H1299,"cell growth or viability, MTT",,2.5 µM,inhibition,85.3%
C#CCOc1ccc(/C=C/c2cc(OC)cc(OC)c2-c2cnnn2C(=O)NCC)cc1,RAW264.7,"NO release, inhibitor, Griess",,"10 µM, LPS-stimulated",inhibition,71.3%
N#Cc1ccc(Oc2ccc(C(=O)C(Cl)Cl)cc2[N+](=O)[O-])cc1,NCI-H1299,"cell growth or viability, MTT",,2.5 µM,inhibition,96.2%
C=CC(=O)NC1CCN(c2ncc3ncnc(Nc4ccc(Oc5ccc6c(c5)ncn6C)c(C)c4)c3n2)CC1,NCI-H1437,cell growth or viability,,,EC50,4.99 µM
